Source: ChEMBL document CHEMBL3351727, “New praziquantel derivatives containing NO-donor furoxans and related furazans as active agents against Schistosoma mansoni” (Eur J Med Chem, 2014)
Active and inactive are the calls of the source. No cut-off for these calls is given here.

Key:
Schistosoma mansoni [1] = assay: Antiparasitic activity against Schistosoma mansoni infected in female Swiss-Webster mouse assessed as worm killing at 10 uM after 96 hrs by stereomicroscopy; type: functional, organism-based
Method in brief: (§1)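 Adult worms were washed in RPMI 1640 with 25 mM HEPES, penicillin, streptomycin and 10% FBS, then held 15–20 per well overnight at 37°C in 5% CO₂. Medium was renewed the next day. Compounds from 10 mM DMSO stocks were added at 10 or 50 μM, with equal DMSO volumes in all wells and DMSO-only negative controls. After compound removal, morphology and mobility were followed over days.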

Schistosoma mansoni [2] = assay: Antiparasitic activity against Schistosoma mansoni cercariae infected in female Swiss-Webster mouse assessed as worm contraction at 50 uM after 24 to 48 hrs by stereomicroscopy; type: functional, organism-based; method in brief: as §1
Schistosoma mansoni [3] = assay: Antiparasitic activity against Schistosoma mansoni cercariae infected in female Swiss-Webster mouse assessed as worm contraction at 10 uM after 24 to 48 hrs by stereomicroscopy; type: functional, organism-based; method in brief: as §1
Schistosoma mansoni [4] = assay: Antiparasitic activity against Schistosoma mansoni infected in female Swiss-Webster mouse assessed as worm killing at 50 uM after 24 hrs by stereomicroscopy; type: functional, organism-based; method in brief: as §1
Schistosoma mansoni [5] = assay: Antiparasitic activity against Schistosoma mansoni infected in female Swiss-Webster mouse assessed as worm killing at 10 uM after 144 hrs by stereomicroscopy
[6] = biological target: T1, Thioredoxin glutathione reductase (Schistosoma mansoni, UniProt Q962Y6); assay: Inhibition of Schistosoma mansoni recombinant thioredoxin glutathione reductase assessed as 5-thio-2nitrobezoic acid formation after 3 mins
T1 sequence (Q962Y6 whole entry): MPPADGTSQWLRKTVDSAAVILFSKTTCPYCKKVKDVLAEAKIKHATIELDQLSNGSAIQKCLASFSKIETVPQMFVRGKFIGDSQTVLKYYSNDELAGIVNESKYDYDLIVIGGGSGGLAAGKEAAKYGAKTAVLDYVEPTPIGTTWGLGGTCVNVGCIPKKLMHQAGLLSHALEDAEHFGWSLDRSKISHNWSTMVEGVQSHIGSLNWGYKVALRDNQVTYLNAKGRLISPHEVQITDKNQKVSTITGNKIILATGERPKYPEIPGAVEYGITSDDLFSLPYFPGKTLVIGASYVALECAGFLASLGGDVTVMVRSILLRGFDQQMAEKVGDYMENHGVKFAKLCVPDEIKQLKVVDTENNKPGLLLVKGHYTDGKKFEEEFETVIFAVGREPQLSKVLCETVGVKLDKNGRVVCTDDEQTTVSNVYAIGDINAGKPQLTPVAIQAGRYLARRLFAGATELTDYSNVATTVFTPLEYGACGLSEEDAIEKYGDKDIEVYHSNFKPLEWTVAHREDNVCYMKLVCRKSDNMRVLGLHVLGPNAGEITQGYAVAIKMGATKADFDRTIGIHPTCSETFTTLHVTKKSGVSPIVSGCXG

Schistosoma mansoni [7] = assay: Antiparasitic activity against Schistosoma mansoni infected in female Swiss-Webster mouse assessed as worm killing at 50 uM after 144 hrs by stereomicroscopy
[8] = Induction of NO release in pH 7.4 buffer solution at 5:1 excess of L-cysteine after 1 hr incubation by Griess assay; type: physicochemical; settings: pH 7.4, 1 h
Method in brief: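 Compound was incubated 1 hr at 37 °C in pH 7.4 buffer with a 5:1 molar excess of L-cysteine. Nitrite was measured by Griess reaction and reported as % NO₂⁻ (mol/mol) ± SE.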

Schistosoma mansoni [9] = assay: Antiparasitic activity against Schistosoma mansoni cercariae infected in female Swiss-Webster mouse assessed as male worm contraction at 50 uM after 24 to 48 hrs by stereomicroscopy; type: functional, organism-based; method in brief: as §1
Schistosoma mansoni [10] = assay: Antiparasitic activity against Schistosoma mansoni infected in female Swiss-Webster mouse assessed as worm killing at 10 uM after 48 hrs by stereomicroscopy; type: functional
Method in brief: (§2)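 Adult S. mansoni worms were washed in complete RPMI 1640 with 25 mM HEPES, penicillin, streptomycin and 10% FBS. They were held 15–20 per well overnight at 37°C in 5% CO₂, then moved to fresh medium. Compounds from 10 mM DMSO stocks were added to final 10 or 50 μM. Controls received an equal volume of DMSO, and worm death was scored.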

Schistosoma mansoni [11] = assay: Antiparasitic activity against Schistosoma mansoni infected in female Swiss-Webster mouse assessed as worm killing at 50 uM after 48 hrs by stereomicroscopy; type: functional; method in brief: as §2
Schistosoma mansoni [12] = assay: Antiparasitic activity against Schistosoma mansoni infected in female Swiss-Webster mouse assessed as worm killing at 50 uM after 72 hrs by stereomicroscopy; type: functional, organism-based; method in brief: as §1
Schistosoma mansoni [13] = assay: Antiparasitic activity against Schistosoma mansoni cercariae infected in female Swiss-Webster mouse assessed as female worm contraction at 10 uM after 24 to 48 hrs by stereomicroscopy; type: functional, organism-based; method in brief: as §1

Row | Compound | Activity (Schistosoma mansoni [1]) | Activity (Schistosoma mansoni [2]) | Activity (Schistosoma mansoni [3]) | Activity (Schistosoma mansoni [4]) | Activity (Schistosoma mansoni [5]) | IC50 ([6]; read-out: IC50) | Activity (Schistosoma mansoni [7]) | Activity [8] | Activity (Schistosoma mansoni [9]) | Activity (Schistosoma mansoni [10]) | Activity (Schistosoma mansoni [11]) | Activity (Schistosoma mansoni [12]) | Activity (Schistosoma mansoni [13]) | IC50 [6]
1 | N#Cc1c(-c2ccccc2)no[n+]1[O-] [FUROXAN] | Active | inactive | inactive | Active |  |  |  |  |  |  |  |  |  | 
2 | N#Cc1nonc1C(=O)N1CC(=O)N2CCc3ccccc3C2C1 (stereo not given) |  | Active | Active |  | 20% | > 50000 nM | 25% |  |  |  |  |  |  | 
3 | COC(=O)c1c(C(=O)N2CC(=O)N3CCc4ccccc4C3C2)no[n+]1[O-] (stereo not given) |  | Active | Active |  | 23% | 148 nM | 50% | < 1% |  |  |  |  |  | 
4 | NC(=O)c1nonc1C(=O)N1CC(=O)N2CCc3ccccc3C2C1 (stereo not given) |  | Active | Active |  | 23% | > 50000 nM | 23% |  |  |  |  |  |  | 
5 | O=C(C1CCCCC1)N1CC(=O)N2CCc3ccc(OCCCOc4no[n+]([O-])c4S(=O)(=O)c4ccccc4)cc3C2C1 (stereo not given) |  |  | inactive | Active |  | 8500 nM |  | 15.7% | Active | Active |  |  |  | 
6 | NC(=O)c1nonc1COc1ccc2c(c1)C1CN(C(=O)C3CCCCC3)CC(=O)N1CC2 (stereo not given) |  | inactive | inactive |  |  | > 50000 nM |  |  |  | inactive | inactive |  |  | 
7 | COC(=O)c1nonc1C(=O)N1CC(=O)N2CCc3ccccc3C2C1 (stereo not given) |  | Active | Active |  | 15% | > 50000 nM | 18% |  |  |  |  |  |  | 
8 | N#Cc1c(C(=O)N2CC(=O)N3CCc4ccccc4C3C2)no[n+]1[O-] (stereo not given) |  | Active |  |  | 30% | 316 nM |  | 56.2% |  |  |  | Active | Active | 
9 | O=C(C1CCCCC1)N1CC(=O)N2CCc3ccccc3C2C1 (racemic) [PRAZIQUANTEL] |  | Active | Active |  | 15% |  | 40% |  |  |  |  |  |  | Not Active
10 | N#Cc1nonc1COc1ccc2c(c1)C1CN(C(=O)C3CCCCC3)CC(=O)N1CC2 (stereo not given) |  | Active | inactive |  |  | > 50000 nM |  |  |  | inactive | inactive |  |  | 
11 | N#Cc1c(COc2ccc3c(c2)C2CN(C(=O)C4CCCCC4)CC(=O)N2CC3)no[n+]1[O-] (stereo not given) |  | Active | inactive | Active |  | 350 nM |  | 33.8% |  | inactive |  |  |  | 
12 | O=C(C1CCCCC1)N1CC(=O)N2CCc3ccc(OCCCOc4nonc4S(=O)(=O)c4ccccc4)cc3C2C1 (stereo not given) |  | Active | Active |  |  | > 50000 nM |  |  |  | inactive | inactive |  |  | 
13 | NC(=O)c1c(C(=O)N2CC(=O)N3CCc4ccccc4C3C2)no[n+]1[O-] (stereo not given) |  | Active | Active |  | 30% | 10 nM | 80% | 1.8% |  |  |  |  |  | 
14 | NC(=O)c1c(COc2ccc3c(c2)C2CN(C(=O)C4CCCCC4)CC(=O)N2CC3)no[n+]1[O-] (stereo not given) |  | inactive | inactive |  |  | 83 nM |  | 1.1% |  | inactive | inactive |  |  | 
